In ChEMBL document CHEMBL1129508, “Betulinic acid derivatives: a new class of specific inhibitors of human immunodeficiency virus type 1 entry” (J Med Chem, 1996) one finds IC50 data, which are given here for 16 compounds.

Each structure is given as a SMILES string. pIC50: −log10 of the molar value.

In the first experiment the test system is Human immunodeficiency virus 1. The experiment in a line: Inhibitory activity tested against the HIV-1 in CEM cells. The class given is functional, organism-based. The settings on record: Human immunodeficiency virus 1, CCRF-CEM. In outline: (§1)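 HIV-1-induced cytopathicity in CEM 4 or MT-4 cell cultures was assessed by counting viable cells after MTT (3-(4,5-dimethylthiazol-2-yl)-2,5-diphenyltetrazolium bromide) staining. IC50 is the concentration that inhibits cytopathicity by 50%. For routine testing, the highest concentration was generally 3 µM, because solubility was limited above 10 µM.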
As a reminder, the pIC50 is the negative decadic logarithm of the IC50, by convention in mol/L. Low values mean a large IC50, high ones a small IC50. For `C=C(C)[C@@H]1CC[C@]2(C(=O)NCCCCCCCNC(=O)CC(=O)O)CC[C@]3(C)[C@H](CCC4[C@@]5(C)CC[C@H](O)C(C)(C)[C@@H]5CC[C@]43C)[C@@H]12` (stereo partly drawn), the negative-log IC50 (pIC50) is 7.30.
The same measure, in the same setting: the result for `C=C(C)[C@@H]1CC[C@]2(C(=O)NCCCCCCCNC(=O)c3ccc(C(=O)O)cc3)CC[C@]3(C)[C@H](CCC4[C@@]5(C)CC[C@H](O)C(C)(C)[C@@H]5CC[C@]43C)[C@@H]12` (stereo partly drawn) reads 6.96.
On the same count and under the same terms, the figure for `C=C(C)[C@@H]1CC[C@]2(C(=O)NCCCCCCCNC(=O)c3ccccc3C(=O)O)CC[C@]3(C)[C@H](CCC4[C@@]5(C)CC[C@H](O)C(C)(C)[C@@H]5CC[C@]43C)[C@@H]12` (stereo partly drawn) is 5.74; for `C=C(C)[C@@H]1CC[C@]2(C(=O)NCCCCCCCNC(=O)CCCC(=O)O)CC[C@]3(C)[C@H](CCC4[C@@]5(C)CC[C@H](O)C(C)(C)[C@@H]5CC[C@]43C)[C@@H]12` (stereo partly drawn) it is 7.70.
Still for that read-out and setting: the figure for `C=C(C)[C@@H]1CC[C@]2(C(=O)NCCCCCCCC(=O)N[C@H](CO)C(=O)O)CC[C@]3(C)[C@H](CCC4[C@@]5(C)CC[C@H](O)C(C)(C)[C@@H]5CC[C@]43C)[C@@H]12` (stereo partly drawn) is 5.72.
On to `C=C(C)[C@@H]1CC[C@]2(C(=O)NCCCCCCCC(=O)NCC(C)C(=O)O)CC[C@]3(C)[C@H](CCC4[C@@]5(C)CC[C@H](O)C(C)(C)[C@@H]5CC[C@]43C)[C@@H]12` (stereo partly drawn), for which the negative logarithm of the IC50 (pIC50) is 6.89.
Still for that read-out and setting: the result for `C=C(C)[C@@H]1CC[C@]2(C(=O)NCCCCCCCC(=O)N[C@@H](CC(N)=O)C(=O)O)CC[C@]3(C)[C@H](CCC4[C@@]5(C)CC[C@H](O)C(C)(C)[C@@H]5CC[C@]43C)[C@@H]12` (stereo partly drawn) reads 6.02.
As for `C=C(C)[C@@H]1CC[C@]2(C(=O)NCCCCCCCC(=O)NC(C)CC(=O)O)CC[C@]3(C)[C@H](CCC4[C@@]5(C)CC[C@H](O)C(C)(C)[C@@H]5CC[C@]43C)[C@@H]12` (stereo partly drawn), the pIC50 was 6.89.
On the same count and under the same terms, the figure for `C=C(C)[C@@H]1CC[C@]2(C(=O)NCCCCCCCC(=O)N[C@@H](CCCCN)C(=O)O)CC[C@]3(C)[C@H](CCC4[C@@]5(C)CC[C@H](O)C(C)(C)[C@@H]5CC[C@]43C)[C@@H]12` (stereo partly drawn) is 5.00; for `C=C(C)[C@@H]1CC[C@]2(C(=O)NCCCCCCCC(=O)NCCCCC(=O)O)CC[C@]3(C)[C@H](CCC4[C@@]5(C)CC[C@H](O)C(C)(C)[C@@H]5CC[C@]43C)[C@@H]12` (stereo partly drawn) it is 7.21.
Same read-out and setting: the result for `C=C(C)[C@@H]1CC[C@]2(C(=O)NCCCCCCCC(=O)N[C@@H](Cc3ccccc3)C(=O)O)CC[C@]3(C)[C@H](CCC4[C@@]5(C)CC[C@H](O)C(C)(C)[C@@H]5CC[C@]43C)[C@@H]12` (stereo partly drawn) reads 5.70; that for `C=C(C)[C@@H]1CC[C@]2(C(=O)NCCCCCCCC(=O)N3CCCC(C(=O)O)C3)CC[C@]3(C)[C@H](CCC4[C@@]5(C)CC[C@H](O)C(C)(C)[C@@H]5CC[C@]43C)[C@@H]12` (stereo partly drawn), 6.73.
Still for that read-out and setting: the figure for `C=C(C)[C@@H]1CC[C@]2(C(=O)NCCCCCCCC(=O)NC(F)CC(=O)O)CC[C@]3(C)[C@H](CCC4[C@@]5(C)CC[C@H](O)C(C)(C)[C@@H]5CC[C@]43C)[C@@H]12` (stereo partly drawn) is 7.02.
For `C=C(C)[C@@H]1CC[C@]2(C(=O)NCCCCCCCC(=O)Nc3cccc(C(=O)O)c3)CC[C@]3(C)[C@H](CCC4[C@@]5(C)CC[C@H](O)C(C)(C)[C@@H]5CC[C@]43C)[C@@H]12` (stereo partly drawn), the negative logarithm of the IC50 (pIC50) was 7.10.
Still for that read-out and setting: the result for `C=C(C)[C@@H]1CC[C@]2(C(=O)NCCCCCCCC(=O)NC(CC(=O)O)C(F)(F)F)CC[C@]3(C)[C@H](CCC4[C@@]5(C)CC[C@H](O)C(C)(C)[C@@H]5CC[C@]43C)[C@@H]12` (stereo partly drawn) reads 6.81; that for `C=C(C)[C@@H]1CC[C@]2(C(=O)NCCCCCCCC(=O)N[C@@H](CC(=O)O)C(=O)O)CC[C@]3(C)[C@H](CCC4[C@@]5(C)CC[C@H](O)C(C)(C)[C@@H]5CC[C@]43C)[C@@H]12` (stereo partly drawn), 4.74.

A further experiment concerns Human immunodeficiency virus 1. The experiment in a line: Inhibitory activity tested against the HIV-1 in MT-4 cells. As to conditions: Human immunodeficiency virus 1, MT4. The class given is functional, organism-based. In outline:
as §1
In the case of `C=C(C)[C@@H]1CC[C@]2(C(=O)NCCCCCCCNC(=O)CC(=O)O)CC[C@]3(C)[C@H](CCC4[C@@]5(C)CC[C@H](O)C(C)(C)[C@@H]5CC[C@]43C)[C@@H]12` (stereo partly drawn), the pIC50 is 7.47.
As to `C=C(C)[C@@H]1CC[C@]2(C(=O)NCCCCCCCNC(=O)c3ccc(C(=O)O)cc3)CC[C@]3(C)[C@H](CCC4[C@@]5(C)CC[C@H](O)C(C)(C)[C@@H]5CC[C@]43C)[C@@H]12` (stereo partly drawn), the negative-log IC50 (pIC50) is 7.66.
